ABHD4 inh: ABHD4 inhibitors, primary screen, biochemical, fluorescence polarization, mouse | (Lyso)-N-acylphosphatidylethanolamine lipase (Mus musculus), Q8VD66 | purified mABHD4, FP-Rh probe fluorescence polarization | inhibition, % at 8.92 µM | 0.54% of 370,000 active | AID 720543, 2013;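 active means inhibition exceeding the mean over every tested compound plus 3 SD, cut at about 30% in these data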
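Material: mouse ABHD4 enzyme, wild type; Benchmarks: S159A mutant high control, sample median low control; Buffer or medium: HEPES pH 7.0, NaCl, Pluronic buffer; Signal: fluorescence polarization; Read-out: percent inhibition of probe binding, normalized to plate controls; Timing: pre-incubation 45 min, probe exposure 60 min, at 25 °C; Dosing: 8.92 µM, single dose.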
Tn6 DDE FP: inhibitors of Tn6 peptide binding to fibrin DD(E), primary screen, biochemical, fluorescence polarization, human fibrin, Tn6 probe. Fibrinogen beta chain (Homo sapiens), P02675. Fibrin DD(E) TRITC-Tn6 fluorescence polarization displacement. inhibition, % at 8.3 µM. 0.21% of 370,000 active. AID 720509, 2013;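 active means inhibition above a per-campaign cutoff: mean of compounds within control limits plus 3 SD, cut at about 15% in these data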
TCR CD3 inh: inhibitors of human TCR-CD3 interaction, primary screen, biochemical, fluorescence, TAMRA-labeled TCR probe. T-cell receptor (TCR). inhibition, % at 9.4 µM. 0.37% of 360,000 active; in the data active means inhibition above about 19%;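 further: recombinant mutant TCR 2C K166C tagged with TAMRA read by polarization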
SIAE inh: human SIAE inhibitors, primary screen, biochemical, fluorescence polarization, FP-Rh probe, 1536-well HTS; Sialate O-acetylesterase (Homo sapiens), Q9HAT2; SIAE FP-Rh probe binding; inhibition, % at 9.66 µM; 0.69% of 370,000 active; AID 1053197, 2014;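 active means inhibition above a cutoff: mean of compounds within the control limits plus 3 SD of those, cut at about 17% in these data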
Target sequence (Q9HAT2 whole entry, looked up): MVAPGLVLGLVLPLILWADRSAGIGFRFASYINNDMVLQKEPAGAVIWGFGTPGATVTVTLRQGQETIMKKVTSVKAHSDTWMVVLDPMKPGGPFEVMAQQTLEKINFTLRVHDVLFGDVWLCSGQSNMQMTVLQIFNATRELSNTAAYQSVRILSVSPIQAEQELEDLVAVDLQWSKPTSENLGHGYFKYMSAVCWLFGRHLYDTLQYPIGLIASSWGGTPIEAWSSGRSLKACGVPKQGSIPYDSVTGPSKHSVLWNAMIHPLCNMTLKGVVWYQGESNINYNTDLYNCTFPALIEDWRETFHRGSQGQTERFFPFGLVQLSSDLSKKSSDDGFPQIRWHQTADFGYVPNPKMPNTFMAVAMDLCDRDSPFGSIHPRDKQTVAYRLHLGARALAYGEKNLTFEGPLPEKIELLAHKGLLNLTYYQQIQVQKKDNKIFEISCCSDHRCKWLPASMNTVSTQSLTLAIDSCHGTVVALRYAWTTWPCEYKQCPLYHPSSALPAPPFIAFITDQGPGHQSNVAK
HTRA1 inhibitor: HTRA1 serine protease inhibitors, primary screen, biochemical, fluorescence polarization, HTS | recombinant HTRA1, FP-rhodamine activity-based probe | inhibition, % at 5.96 µM | 0.5% of 340,000 active | AID 504803, 2011; in the data active means inhibition above about 36%
Tn7 DDE FP: inhibitors of Tn7 peptide binding to fibrin DD(E), primary screen, biochemical, fluorescence polarization, human fibrin, Tn7 probe | Fibrinogen beta chain (Homo sapiens), P02675 | FP displacement of FITC-Tn7 peptide from fibrin DD(E); 0% = median of compound wells per plate | inhibition, % at 8.3 µM | 0.13% of 370,000 active | AID 720508, 2013;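 active means inhibition above the mean of compounds falling within the control limits plus 3 SD of them, cut at about 14% in these data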
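Test system – human fibrin DD(E) · Times – 10 min preincubation, 3 h with tracer, room temperature · Detection – fluorescence polarization of the labelled Tn7 tracer · Measure – percent inhibition normalized to high-control wells · Benchmarks – high control wells with 10 µM unlabelled Aha-Tn7 peptide (full inhibition) · Repeats – singlicate testing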
SIAE inh conf: human SIAE inhibitors, retest, confirmation, biochemical, fluorescence polarization, FP-Rh probe, triplicate; shares compounds with SIAE inh; 13% of 2,300 active; SIAE FP-Rh activity-based probe; inhibition, % at 9.66 µM; AID 1117263, 2014;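 active means mean inhibition of the replicates above the hit cutoff set in the primary screen, cut at about 17% in these data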;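 further: inhibitors lower polarization as more probe stays unbound to SIAE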
Numbers stand for hits; i = inactive; nt = no result shown; ! = a repeat was not active. Sampled rows, rich in hits. Any-hit rate of the full collection: about 1.8%.

SMILES	ABHD4 inh	Tn6 DDE FP	TCR CD3 inh	SIAE inh	HTRA1 inhibitor	Tn7 DDE FP	SIAE inh conf
O=C(OCCN=C1NS(=O)(=O)c2ccccc21)c1ccccc1F	i	i	i	i	i	i	nt
COc1ccccc1N1CCN(C(=O)c2ccc(-c3nc4ccccc4s3)o2)CC1	i	i	i	i	i	i	nt
O=c1oc2cc(O)ccc2cc1-c1nc2c(s1)CCc1ccccc1-2	i	i	i	19	i	i	i
COc1ccccc1NS(=O)(=O)c1cccc(C(=O)N2CCCCCC2)c1	i	i	i	i	i	i	nt
COc1cc(CNC(=O)c2cc(C(=O)NCc3cc(OC)cc(OC)c3)n(C)n2)cc(OC)c1	i	i	i	19.9	i	i	i
COC(=O)C(Cc1c[nH]c2ccccc12)NC(=O)c1ccc2nc[nH]c2c1 (stereo not drawn)	i	i	i	i	i	i	nt
Cc1ccc(NCSc2ccc(Cl)cc2)cc1	i	i	i	i	i	i	nt
CC(C)[C@H]1COCCS(=O)(=O)N1Cc1ccccc1-c1cccc(Cl)c1	i	i	i	i	i	i	nt
COc1cc(CNc2ccc3[nH]c(=O)[nH]c3c2)ccc1OCc1ccc(F)cc1	i	i	i	21.7	i	i	i
CC(C)[C@H](NC(=O)[C@@H]1Cc2ccccc2CN1C(=O)OC(C)(C)C)C(=O)NCC1CCCO1 (stereo partly drawn)	i	i	i	i	i	i	nt
C=CCN(C)CC#Cc1ccc(F)cc1	i	i	nt	i	nt	i	nt
CC(C)C(=O)Nc1ccc(C(=O)N/N=C/c2cc(Br)cc(Br)c2O)cc1	i	i	i	i	i	i	nt
COc1ccc(NC(=O)c2cccc(N3C(=O)c4ccc(C(=O)Nc5ccc(OC)c(O)c5)cc4C3=O)c2)cc1O	i	i	i	23	i	i	i
CCCNC(=O)C1(C)CCCN(C(=O)c2ccccc2OC)C1 (stereo not drawn)	i	i	i	i	nt	i	nt
COc1ccccc1Nc1ccc(C(=O)O)cc1[N+](=O)[O-]	i	i	i	i	i	i	nt
Cc1cc(C)c(NS(=O)(=O)c2c(C(=O)N3CCOCC3)c(C)n(C)c2C)c(C)c1	i	i	i	18	i	i	i
O=C1CCc2ccccc2N1Cc1ccccc1	i	i	i	18	i	i	i
CCC(CC)C(=O)NCc1ccc2c(c1)cc(C)n2C	i	i	i	i	i	i	nt
O=C(O)c1ccc(N/N=C/C=C/c2ccccc2[N+](=O)[O-])cc1	i	i	i	i	i	i	nt
Cc1c(Cl)cccc1NC(=O)CNC(=O)C1CC(=O)N(C2CCCC2)C1 (stereo not drawn)	i	i	i	21	i	i	i
CN(C)C(=S)N=Nc1[nH]c2ccccc2c1O	i	i	i	21	nt	i	i
COC(=O)CC1=NN(c2ccc(OC)cc2)C(=O)/C1=C\c1ccc(Cl)cc1	i	i	i	17	i	i	i
CCc1ccccc1NC(=O)c1onc(C)c1Cl	i	i	i	32.1	i	i	i
O=C(NN=Cc1ccc(N2CCOCC2)s1)c1ccc([N+](=O)[O-])cc1	i	i	i	24	i	i	i
COc1ccc(OCc2cc(C(=O)N3CCCC(O)C3)no2)c2ccccc12 (stereo not drawn)	i	i	i	17.6	i	i	i
SMILES	ABHD4 inh	Tn6 DDE FP	TCR CD3 inh	SIAE inh	HTRA1 inhibitor	Tn7 DDE FP	SIAE inh conf
CCCCCCSc1cc(-c2nc3cnccn3c2NCCCC)ccc1OC	nt	nt	nt	nt	i	nt	nt
C=CCOC(=O)C1=C(C)NC(SCC(=O)NC(=O)OCC)=C(C#N)C1c1cccnc1 (stereo not drawn)	i	i	i	18!	i	i	i
Cc1ccc(O)c(Nc2c3ccccc3nc3ccccc23)c1	i	i	i	36.6	i	i	i
Cc1ccc(S(=O)(=O)n2cccc2/C=C/[N+](=O)[O-])cc1	i	i	i	i	i	i	nt
CCOC(=O)CC1=C(C(=O)OCC)C(c2cccnc2)C(C#N)=C(N)O1 (stereo not drawn)	i	i	i	17.3	i	i	i
Cn1cccc1C(=O)NC(=O)COC(=O)CCNS(=O)(=O)c1cccc(C(F)(F)F)c1	i	i	i	i	i	i	nt
Cc1nn(-c2ccccc2)c(N2CCCC2)c1/C=N/NC(=O)c1ccccc1O	i	i	i	i	i	i	nt
N#Cc1c(SCc2c(Cl)cccc2Cl)nc(N)[nH]c1=S	i	i	i	i	i	i	nt
CCN(CC)c1ccc(/C=N/NC(=O)c2c[nH]c3ccccc23)cc1	i	i	i	24.2	i	i	i
Cc1c(NC(=O)C(C)Oc2cccc(F)c2)c(=O)n(-c2ccccc2)n1C (stereo not drawn)	i	i	i	i	i	i	nt
CCC(CC)c1nnc(NC(=O)CS(=O)(=O)c2ccccc2)s1	i	i	i	25.9	i	i	i
Nc1c(C(=O)NCc2ccccc2)sc2nc(N3CCOCC3)c3c(c12)CCCC3	i	i	i	19.0	i	i	i
COc1ccccc1NCCC(=O)OCC(=O)NCc1ccco1	i	i	i	26.9	i	i	i
C/C(=N\NC(=O)c1ccc(N2CCCC2=O)cc1)c1ccccc1	i	i	i	i	i	i	nt
C=CCN1C(=O)[C@H](CC(=O)NCc2ccc(C)o2)[C@@]2(C(=O)OCC)CCCC=C12	i	i	nt	i	nt	i	nt
CC(C)NC(=O)c1ccc(N2CCOCC2)nc1	i	i	i	19.0	i	i	i
O=C(Nc1ccc2[nH]c(=S)sc2c1)Nc1ccccc1F	i	i	i	26.2	i	i	i
COc1ccc(/C(C)=N/OCC(=O)N=Nc2c(O)[nH]c3ccccc23)cc1	i	i	i	21	i	i	i
CCCN(CC(=O)Nc1ccccc1OC)C(=O)CN1C(=O)NC(C)(C)C1=O	i	i	i	i	i	i	nt
Nc1nonc1N/N=C/c1c(O)ccc2ccccc12	i	i	i	18	i	i	i
CNC(=S)N/N=C/c1cn(Cc2ccc(F)cc2)c2ccccc12	i	i	i	19	i	i	i
CC(C)CN1C(=O)C(=O)N(CC(=O)N(C)CC(=O)Nc2ccc(F)cc2)C1=O	i	i	i	19.9	i	i	i
CC(CCc1ccccc1)NC(=O)CSc1cccc[n+]1[O-] (stereo not drawn)	i	i	i	19	i	i	i

Screening results: PubChem BioAssay, The Scripps Research Institute Molecular Screening Center
